Measured values reported in ChEMBL document CHEMBL1123732, “Flavones. 1. Synthesis and antihypertensive activity of (3-phenylflavonoxy)propanolamines without beta-adrenoceptor antagonism” (J Med Chem, 1987).
Activity calls are given as the source filed them. No cut-off for these calls is given here.

Legend:
Rattus norvegicus [1] = test: Percentage of fall in systolic blood pressure (SBP) at the following hours after dosing at 75 mg/kg (po) at 7.5 hr in spontaneously hypertensive rats(SHR); assay type: functional, Artery
Procedure, shortened: (§1)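 Male spontaneously hypertensive rats (Wistar-Kyoto strain), unanesthetized, dosed orally; systolic pressure measured by indirect tail cuff. Before each reading, rats warmed at 35-37 °C for 15-20 min to dilate the caudal artery. Five rats per treatment group; result is percentage fall in systolic pressure versus untreated control. Significance tested against control.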

Rattus norvegicus [2] = test: […] systolic blood pressure (SBP) for compound-treated group relative to the value for untreated control at 75 mg/kg dose (po) in spontaneously hypertensive rats(SHR); assay type: functional, Artery; procedure, shortened: as §1
Rattus norvegicus [3] = test: Evaluated for the percentage inhibition of the depressor response of isoproterenol (0.25 mg/kg, iv) in spontaneously hypertensive rats at 150 mg/kg peroral dose; NI means no inhibition at 10 mg/kg, iv
Rattus norvegicus [4] = test: Percentage of fall in systolic blood pressure (SBP) at the following hours after dosing at 75 mg/kg (po) at 24 hr in spontaneously hypertensive rats(SHR); assay type: functional, Artery; procedure, shortened: as §1
Rattus norvegicus [5] = test: Percentage of fall in systolic blood pressure (SBP) at the following hours after dosing at 75 mg/kg (po) at 2 hr in spontaneously hypertensive rats(SHR); assay type: functional, Artery; procedure, shortened: as §1
Rattus norvegicus [6] = test: Percentage of fall in systolic blood pressure (SBP) at the following hours after dosing at 75 mg/kg (po) at 5 hr in spontaneously hypertensive rats(SHR); assay type: functional, Artery; procedure, shortened: as §1
Adrenergic receptor beta [7] = molecular target: T1, Adrenergic receptor beta (Rattus norvegicus, UniProt P18090+P10608+P26255); test: Evaluated for beta-receptor affinity, determined in rat brain membrane fraction with [3H]- dihydroalprenolol; assay type: cell membranes
Procedure, shortened: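 Rat brain with cerebellum removed, homogenized in ice-cold 50 mM Tris-HCl pH 8.0 and spun at 50000g for 15 min, pellet washed once more the same way. Binding used 0.4-0.6 mg protein, 1 nM [3H]dihydroalprenolol, 50 mM Tris pH 8.0, and 5-10 competitor concentrations. IC50 read visually from a semilog plot; Ki from Cheng-Prusoff with KD approximately 1 nM.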

Rattus norvegicus [8] = test: Percentage of fall in systolic blood pressure (SBP) at the following hours after dosing at 17 mg/kg (po) at 24 hr in spontaneously hypertensive rats(SHR);NS means not significant; assay type: functional, organism-based; parameters: dose 17 mg/kg; settings: Artery; procedure, shortened: as §1
Rattus norvegicus [9] = test: Percentage of fall in systolic blood pressure (SBP) at the following hours after dosing at 17 mg/kg (po) at 7.5 hr in spontaneously hypertensive rats(SHR); assay type: functional, Artery; procedure, shortened: as §1
Rattus norvegicus [10] = test: Percentage of fall in systolic blood pressure (SBP) at the following hours after dosing at 8 mg/kg (po) at 5 hr in spontaneously hypertensive rats(SHR);NS means not significant; assay type: functional, organism-based; parameters: dose 8 mg/kg; settings: Artery; procedure, shortened: as §1
Rattus norvegicus [11] = test: Percentage of fall in systolic blood pressure (SBP) at the following hours after dosing at 8 mg/kg (po) at 7.5 hr in spontaneously hypertensive rats(SHR); assay type: functional, Artery; procedure, shortened: as §1
Rattus norvegicus [12] = test: Percentage of fall in systolic blood pressure (SBP) at the following hours after dosing at 17 mg/kg (po) at 5 hr in spontaneously hypertensive rats(SHR); assay type: functional, Artery; procedure, shortened: as §1
Rattus norvegicus [13] = test: Evaluated for the percentage inhibition of the depressor response of isoproterenol (0.25 mg/kg, iv) in spontaneously hypertensive rats at 150 mg/kg perorally; NI means no inhibition at 10 mg/kg, iv; assay type: functional, organism-based
Procedure, shortened: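 Male SHR, three per group, dosed orally 150 mg/kg as suspension in 4% Clearjel. At 4 h, anesthetized with sodium pentobarbital (45 mg/kg, ip); femoral artery and vein cannulated; arterial pressure monitored continuously. Isoproterenol given iv in 0.1 mL saline; depressor response compared with Clearjel vehicle-treated rats as percentage inhibition.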

Rattus norvegicus [14] = test: Percentage of fall in systolic blood pressure (SBP) at the following hours after dosing at 8 mg/kg (po) at 2 hr in spontaneously hypertensive rats(SHR); assay type: functional, Artery; procedure, shortened: as §1
Rattus norvegicus [15] = test: Percentage of fall in systolic blood pressure (SBP) at the following hours after dosing at 17 mg/kg (po) at 2 hr in spontaneously hypertensive rats(SHR); assay type: functional, Artery; procedure, shortened: as §1
Rattus norvegicus [16] = test: Percentage of fall in systolic blood pressure (SBP) at the following hours after dosing at 8 mg/kg (po) at 24 hr in spontaneously hypertensive rats(SHR);NS means not significant; assay type: functional, organism-based; parameters: dose 8 mg/kg; settings: Artery; procedure, shortened: as §1
Rattus norvegicus [17] = test: […] systolic blood pressure (SBP) for compound-treated group relative to the value for untreated control at 8 mg/kg dose (po) in spontaneously hypertensive rats(SHR); assay type: functional, Artery; procedure, shortened: as §1
Rattus norvegicus [18] = test: […] systolic blood pressure (SBP) for compound-treated group relative to the value for untreated control at 17 mg/kg dose (po) in spontaneously hypertensive rats(SHR); assay type: functional, Artery; procedure, shortened: as §1
Rattus norvegicus [19] = test: Percentage of fall in systolic blood pressure (SBP) at the following hours after dosing at 75 mg/kg (po) at 24 hr in spontaneously hypertensive rats(SHR); NS means not significant; assay type: functional, organism-based; parameters: dose 75 mg/kg; settings: Artery; procedure, shortened: as §1
Rattus norvegicus [20] = test: Percentage of fall in systolic blood pressure (SBP) at the following hours after dosing at 75 mg/kg (po) at 5 hr in spontaneously hypertensive rats(SHR); NS means not significant; assay type: functional, organism-based; parameters: dose 75 mg/kg; settings: Artery; procedure, shortened: as §1
Rattus norvegicus [21] = test: Percentage of fall in systolic blood pressure (SBP) at the following hours after dosing at 75 mg/kg (po) at 2 hr in spontaneously hypertensive rats(SHR); NS means not significant; assay type: functional, organism-based; parameters: dose 75 mg/kg; settings: Artery; procedure, shortened: as §1
Rattus norvegicus [22] = test: Percentage of fall in systolic blood pressure (SBP) at the following hours after dosing at 75 mg/kg (po) at 7.5 hr in spontaneously hypertensive rats(SHR) NS means not significant; assay type: functional, organism-based; parameters: dose 75 mg/kg; settings: Artery; procedure, shortened: as §1
Rattus norvegicus [23] = test: Percentage of fall in systolic blood pressure (SBP) at the following hours after dosing at 75 mg/kg (po) at 2 hr in spontaneously hypertensive rats(SHR):NS means not significant; assay type: functional, organism-based; parameters: dose 75 mg/kg; settings: Artery; procedure, shortened: as §1
Rattus norvegicus [24] = test: Percentage of fall in systolic blood pressure (SBP) at the following hours after dosing at 75 mg/kg (po) at 7.5 hr in spontaneously hypertensive rats(SHR); NS means not significant; assay type: functional, organism-based; parameters: dose 75 mg/kg; settings: Artery; procedure, shortened: as §1
Adrenergic receptor beta [25] = molecular target: T1, Adrenergic receptor beta; test: Evaluated for beta-receptor affinity determined in rat brain membrane fraction with [3H]- dihydroalprenolol; assay type: cell membranes
Rattus norvegicus [26] = test: Percentage of fall in systolic blood pressure (SBP) after dosing at 17 mg/kg (po) at 2 hr in spontaneously hypertensive rats(SHR). NS means not significant; assay type: functional, organism-based; parameters: dose 17 mg/kg; settings: Artery; procedure, shortened: as §1
Rattus norvegicus [27] = test: Percentage of fall in systolic blood pressure (SBP) after dosing at 8 mg/kg (po) at 2 hr in spontaneously hypertensive rats(SHR). NS means not significant; assay type: functional, organism-based; parameters: dose 8 mg/kg; settings: Artery; procedure, shortened: as §1
Rattus norvegicus [28] = test: Percentage of fall in systolic blood pressure (SBP) after dosing at 17 mg/kg (po) at 24 hr in spontaneously hypertensive rats(SHR); assay type: functional, Artery; procedure, shortened: as §1
Rattus norvegicus [29] = test: Percentage of fall in systolic blood pressure (SBP) after dosing at 8 mg/kg at 24 hr in spontaneously hypertensive rats(SHR). NS means not significant; assay type: functional, organism-based; parameters: dose 8 mg/kg; settings: Artery; procedure, shortened: as §1
Rattus norvegicus [30] = test: Percentage of fall in systolic blood pressure (SBP) after dosing at 17 mg/kg (po) at 5 hr in spontaneously hypertensive rats(SHR); assay type: functional, Artery; procedure, shortened: as §1
Rattus norvegicus [31] = test: Percentage of fall in systolic blood pressure (SBP) at the following hours after dosing at 8 mg/kg (po) at 5 hr in spontaneously hypertensive rats(SHR); assay type: functional, Artery; procedure, shortened: as §1
Rattus norvegicus [32] = test: Percentage of fall in systolic blood pressure (SBP) after dosing at 8 mg/kg (po) at 7.5 hr in spontaneously hypertensive rats(SHR); assay type: functional, Artery; procedure, shortened: as §1
Rattus norvegicus [33] = test: Percentage of fall in systolic blood pressure (SBP) after dosing at 17 mg/kg (po) at 7.5 hr in spontaneously hypertensive rats(SHR); assay type: functional, Artery; procedure, shortened: as §1
Rattus norvegicus [34] = species on record: Rattus norvegicus; test: animal or person; settings: iv, read-out: Inhibition
Rattus norvegicus [35] = test: Evaluated for the percentage inhibition of the depressor response of isoproterenol (0.25 mg/kg, iv) in spontaneously hypertensive rats at 150 mg/kg peroral dose;NI means no inhibition at 10 mg/kg, iv

SMILES | Decrease in SBP (Rattus norvegicus [1]) | SBP (Rattus norvegicus [2]) | Decrease in SBP (Rattus norvegicus [4]) | Decrease in SBP (Rattus norvegicus [6]) | Decrease in SBP (Rattus norvegicus [19]) | Decrease in SBP (Rattus norvegicus [20]) | Decrease in SBP (Rattus norvegicus [21]) | further results
CCC(C)NCC(O)COc1ccc2c(=O)c(-c3ccccc3)c(-c3ccccc3)oc2c1 (stereo unspecified) | 19% | 210 mmHg | 19% | 18% | – | – | – | inhibition (Rattus norvegicus [3]): inactive; Decrease in SBP (Rattus norvegicus [5]): 12%
O=c1c(-c2ccccc2)c(-c2ccccc2)oc2cc(OCC(O)CNC3CC3)ccc12 (stereo unspecified) | – | – | – | – | – | – | – | Ki (Adrenergic receptor beta [7]): > 0.00005 M; Decrease in SBP (Rattus norvegicus [8]): inactive; Decrease in SBP (Rattus norvegicus [9]): 18%; Decrease in SBP (Rattus norvegicus [10]): inactive; Decrease in SBP (Rattus norvegicus [11]): 10%; Decrease in SBP (Rattus norvegicus [12]): 23%; inhibition (Rattus norvegicus [13]): inactive; Decrease in SBP (Rattus norvegicus [14]): 7%; Decrease in SBP (Rattus norvegicus [15]): 10%; Decrease in SBP (Rattus norvegicus [16]): inactive; SBP (Rattus norvegicus [17]): 188 mmHg; SBP (Rattus norvegicus [18]): 193 mmHg
CC(C)(C)NCC(O)COc1ccc2c(=O)c(-c3ccccc3)c(-c3ccccc3)oc2c1.Cl (stereo unspecified) | – | 196 mmHg | – | – | inactive | inactive | inactive | Ki (Adrenergic receptor beta [7]): > 0.00005 M; Decrease in SBP (Rattus norvegicus [22]): inactive
C=CCNCC(O)COc1ccc2c(=O)c(-c3ccccc3)c(-c3ccccc3)oc2c1 (stereo unspecified) | 11% | 197 mmHg | 9% | 10% | – | – | – | inhibition (Rattus norvegicus [3]): inactive; Decrease in SBP (Rattus norvegicus [23]): inactive
CCCCCCNCC(O)COc1ccc2c(=O)c(-c3ccccc3)c(-c3ccccc3)oc2c1.Cl (stereo unspecified) | – | 200 mmHg | – | – | inactive | inactive | inactive | Decrease in SBP (Rattus norvegicus [24]): inactive
CC(C)NCC(O)COc1ccc2c(=O)c(-c3ccccc3)c(-c3ccccc3)oc2c1.Cl (stereo unspecified) | – | – | – | – | – | – | – | Ki (Adrenergic receptor beta [25]): > 0.00005 M; Decrease in SBP (Rattus norvegicus [26]): inactive; Decrease in SBP (Rattus norvegicus [27]): inactive; inhibition (Rattus norvegicus [13]): inactive; Decrease in SBP (Rattus norvegicus [28]): 11%; Decrease in SBP (Rattus norvegicus [29]): inactive; Decrease in SBP (Rattus norvegicus [30]): 14%; Decrease in SBP (Rattus norvegicus [31]): 10%; Decrease in SBP (Rattus norvegicus [32]): 8%; Decrease in SBP (Rattus norvegicus [33]): 20%; SBP (Rattus norvegicus [17]): 198 mmHg; SBP (Rattus norvegicus [18]): 195 mmHg
O=c1c(-c2ccccc2)c(-c2ccccc2)oc2cc(OCC(O)CNC3CCCCC3)ccc12 (stereo unspecified) | 13% | 216 mmHg | 16% | 10% | – | – | inactive | –
CC(C)NCC(O)COc1cccc2ccccc12 (stereo unspecified) [PROPRANOLOL] | – | 212 mmHg | – | – | inactive | inactive | inactive | Decrease in SBP (Rattus norvegicus [24]): inactive; inhibition in vivo at 10 mg/kg (Rattus norvegicus [34]): 100%
CCCCCNCC(O)COc1ccc2c(=O)c(-c3ccccc3)c(-c3ccccc3)oc2c1 (stereo unspecified) | – | 191 mmHg | – | – | inactive | inactive | inactive | Decrease in SBP (Rattus norvegicus [24]): inactive
CCCCNCC(O)COc1ccc2c(=O)c(-c3ccccc3)c(-c3ccccc3)oc2c1 (stereo unspecified) | 11% | 199 mmHg | – | – | inactive | inactive | inactive | Ki (Adrenergic receptor beta [7]): > 0.00005 M
CCCN(C)CC(O)COc1ccc2c(=O)c(-c3ccccc3)c(-c3ccccc3)oc2c1.O=C(O)/C=C\C(=O)O (stereo unspecified) | 10% | 199 mmHg | 18% | 9% | – | – | – | inhibition (Rattus norvegicus [3]): inactive; Decrease in SBP (Rattus norvegicus [5]): 7%
Cl.O=c1c(-c2ccccc2)c(-c2ccccc2)oc2cc(OCC(O)CNC3CCCC3)ccc12 (stereo unspecified) | 23% | 200 mmHg | 18% | 23% | – | – | – | Decrease in SBP (Rattus norvegicus [5]): 10%; inhibition (Rattus norvegicus [35]): inactive
